TAAR1 agonist: human TAAR1 agonism | activation, % at 3 µM | 360,000 tested, 0.99% active | CHO RD-HGA16 TAAR1, Fluo-8 calcium fluorescence; vehicle wells 0%, saturating PEA agonist 100% | AID 624467;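 active = activation above the mean activation of all test compounds in the run plus 3 SD, cut at about 38% in these data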
Target sequence (Q96RJ0 whole entry, looked up): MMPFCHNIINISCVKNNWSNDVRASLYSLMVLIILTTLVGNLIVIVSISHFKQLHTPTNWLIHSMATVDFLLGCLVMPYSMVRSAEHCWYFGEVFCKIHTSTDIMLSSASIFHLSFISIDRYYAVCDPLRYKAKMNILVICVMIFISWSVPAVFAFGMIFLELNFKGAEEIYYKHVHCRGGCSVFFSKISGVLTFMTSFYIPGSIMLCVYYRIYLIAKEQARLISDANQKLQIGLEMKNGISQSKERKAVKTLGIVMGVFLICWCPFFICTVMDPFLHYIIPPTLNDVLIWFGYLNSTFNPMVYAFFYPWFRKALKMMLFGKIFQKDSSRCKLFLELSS
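System: CHO-derived RD-HGA16 cells with stable Gα16 and human TAAR1 / Times: 17-24 h plating, Fluo-8 75 min 37 °C, 30 min RT / Technique: calcium-sensitive Fluo-8 signal, excitation 470-495, emission 515-575 nm / Measure: % activation relative to PEA EC100 response / Benchmarks: DMSO and PEA EC100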
TAAR1 antag: human TAAR1 antagonism | CHO RD-HGA16 TAAR1, Fluo-8 calcium fluorescence, antagonist | inhibition, % at 3 µM | 360,000 tested, 1.5% active;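 active = inhibition above a per-plate cutoff, the mean inhibition of test compounds on that plate plus 3 SD, cut at about 49% in these data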
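System: CHO RD-HGA16 cells bearing hTAAR1. Reagent: EC80 β-phenethylamine stimulus. Schedule: seeding 17-24 h prior, 75-min 37 °C, 30-min RT dye loading. Signal: Fluo-8 intracellular calcium dye fluorescence, real-time kinetic reads. Read-out: % inhibition from peak post-agonist over basal fluorescence ratio. Benchmarks: vehicle wells and EC80 agonist wells. Replicates: n of 1.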
OX1R antag-1: antagonists of human orexin 1 receptor (OX1R) | OX1R-expressing cells, FRET antagonist read-out | AID 485270 | O43613 | inhibition, % at 6.6 µM | 330,000 tested, 1.8% active; in the data active = inhibition mostly above about 38%, no sharp cut-off; inactive = mostly below about 40%
Target sequence (O43613 whole entry, looked up): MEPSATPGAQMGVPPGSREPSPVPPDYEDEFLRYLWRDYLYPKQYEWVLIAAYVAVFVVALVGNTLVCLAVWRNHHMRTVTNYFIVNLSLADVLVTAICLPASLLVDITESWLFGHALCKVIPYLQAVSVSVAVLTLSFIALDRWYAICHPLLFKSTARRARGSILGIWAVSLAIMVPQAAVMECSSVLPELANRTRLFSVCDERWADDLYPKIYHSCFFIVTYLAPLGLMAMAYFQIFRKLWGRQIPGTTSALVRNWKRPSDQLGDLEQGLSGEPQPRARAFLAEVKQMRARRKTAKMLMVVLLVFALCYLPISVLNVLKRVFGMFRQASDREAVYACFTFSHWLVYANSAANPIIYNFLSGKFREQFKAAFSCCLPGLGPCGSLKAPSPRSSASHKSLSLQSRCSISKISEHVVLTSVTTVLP
CHO parental Ca: signal in parental CHO cells, OX1R antagonist counter-screen. parental CHO-K1, ATP-induced calcium, Fluo-8 fluorescence. inhibition, % at 5.6 µM. 330,000 tested, 0.63% active;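 active = inhibition above that plate's mean sample inhibition plus 3 SD, cut at about 26% in these data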
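test system = CHO parental line | reagent = ATP stimulus | measured by = intracellular calcium via Fluo-8 no-wash fluorescent dye | control set = ATP and no-ATP DMSO wells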
OX1R antag-2: blocks the human orexin 1 receptor; O43613; CHO/OX1R cells, Fluo-8 calcium fluorescence, orexin A; inhibition, % at 5 µM; 330,000 tested, 0.43% active; AID 434989;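 active = inhibition above its plate's threshold, mean inhibition of all tested compounds on the plate plus 3 SD, cut at about 37% in these data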
NTR1 ag: activates human neurotensin receptor 1; NTR1-U2OS beta-arrestin-GFP spot imaging, agonist mode; activation, % at 20 µM; 330,000 tested, 0.17% active; AID 493036;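 active = activation at or above 40% of the spot to cytoplasm intensity ratio, with at least 20 cells analyzed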
TAAR1 ag confirm: human TAAR1 agonism, confirmed | activation, % at 3 µM | CHO RD-HGA16 TAAR1, Fluo-8 calcium fluorescence; scaled: DMSO 0%, maximal phenethylamine 100% | shares compounds with TAAR1 agonist | 2,400 tested, 82% active;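 active = activation above a cutoff set at the run's mean compound activation plus 3 SD, cut at about 39% in these data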
Ga16 ag counter: nonselective agonist in parental cells, TAAR1 agonist counter-screen | 2,400 tested, 50% active | CHO-Ga16 parental, Fluo-8 calcium fluorescence; normalized to maximal ATP response, DMSO zero | activation, % at 3 µM | shares compounds with TAAR1 agonist;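 active = activation above the run cutoff, the mean activation over all tested wells plus 3 SD, cut at about 12% in these data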
TAAR1 desens: counter-screen for human TAAR1 agonists: agonists that desensitize TAAR1; shares compounds with TAAR1 agonist; CHO RD-HGA16 hTAAR1, Fluo-8 calcium, beta-PEA response inhibition; inhibition, % at 3 µM; 2,400 tested, 46% active; AID 651951;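 active = inhibition above the run cutoff, the mean inhibition of all test compounds plus 3 SD, cut at about 49% in these data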;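 also: beta-PEA stimulus applied at its EC80; loss of beta-PEA calcium signal after compound pretreatment read as receptor desensitization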
Ga16 antag count: nonselective Ga16 antagonism, counter-screen; CHO-Ga16 ATP-induced calcium, Fluo-8 fluorescence; 2,400 tested, 39% active; shares compounds with TAAR1 agonist; inhibition, % at 3 µM;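 active = inhibition above the plate's mean compound inhibition plus 3 SD, computed per plate, cut at about 22% in these data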
Each line names hits and unclear results; the compound was inactive in the other large screens (follow-up assays come after a bar, where shown). This is a sample that favours compounds with a hit; in the whole collection about 4% have one here.

FC(F)(F)c1ccccc1NC(=S)N1CCc2ccccc2C1	TAAR1 agonist 80 | TAAR1 ag confirm 96 | Ga16 ag counter 18 | TAAR1 desens inactive | Ga16 antag count inactive
Cc1cc(-c2csc(N)n2)c(C)n1CCC(C)C	none
CC(Oc1ccc(Cl)cc1Cl)C(=O)Nc1ccc(N2CCN(C)CC2)cc1 (stereo unspecified)	TAAR1 agonist 53 | TAAR1 ag confirm 60 | Ga16 ag counter inactive | TAAR1 desens inactive | Ga16 antag count inactive
COc1ccc(CCNc2oc(Cc3cccc4ccccc34)nc2C#N)cc1OC	none
CN(CCc1ccccc1)C(=O)c1[nH]c(C(F)(F)F)nc1-c1ccccc1	TAAR1 agonist 70 (no result: OX1R antag-1, CHO parental Ca, OX1R antag-2, NTR1 ag) | TAAR1 ag confirm 77 | Ga16 ag counter inactive | TAAR1 desens inactive | Ga16 antag count inactive
CC1=NN(/C(=N\c2nnc(C)s2)Nc2ccccc2)[C@H](c2cccc3ccccc23)S1	TAAR1 agonist 70 | TAAR1 ag confirm 47 | Ga16 ag counter inactive | TAAR1 desens inactive | Ga16 antag count inactive
NC(=O)c1ccsc1NC(=O)COC(=O)CCc1ccccc1	none (no result: OX1R antag-1, CHO parental Ca, OX1R antag-2, NTR1 ag)
CCOc1ccc(NS(=O)(=O)c2ccc(C(=O)NCC(c3cccs3)N3CCOCC3)cc2)cc1 (stereo unspecified)	TAAR1 agonist 125.5, TAAR1 antag 82.6 | TAAR1 ag confirm 106.2 | Ga16 ag counter 68.1 | TAAR1 desens 77.6 | Ga16 antag count 50.7
CC(C)(CNC(=O)c1ccc(S(=O)(=O)Nc2ccc(Cl)cc2)cc1)N1CCOCC1	TAAR1 agonist 65.4 | TAAR1 ag confirm 45.4 | Ga16 ag counter 19.1 | TAAR1 desens inactive | Ga16 antag count 23.0
CCc1nnc(NC(=O)CCC(=O)NCCc2ccccc2)s1	TAAR1 agonist 49 | TAAR1 ag confirm inactive | Ga16 ag counter inactive | TAAR1 desens inactive | Ga16 antag count inactive
N#C/C(=C/c1cn[nH]c1-c1cccc(Br)c1)C(=O)O	TAAR1 agonist 70.8 | TAAR1 ag confirm 111.7 | Ga16 ag counter 51.7 | TAAR1 desens inactive | Ga16 antag count inactive
O=C(CCS(=O)(=O)c1cccc2nonc12)Nc1ccc(Br)cc1	none
Nc1nc(Nc2ccccc2)nc2ccccc12	TAAR1 agonist 103, TAAR1 antag 91 | TAAR1 ag confirm 95 | Ga16 ag counter inactive | TAAR1 desens 100 | Ga16 antag count inactive
CC(=O)C1CCC2C3CC=C4CC(SC(=N)N)CCC4(C)C3CCC12C (stereo unspecified)	TAAR1 agonist 83.6, TAAR1 antag 80.9 (no result: OX1R antag-1, CHO parental Ca, OX1R antag-2, NTR1 ag) | TAAR1 ag confirm 111.2 | Ga16 ag counter 69.4 | TAAR1 desens 90.7 | Ga16 antag count 53.4
NC(=O)C1CC(=O)N(c2ccc(OCc3c(F)cccc3Cl)cc2)C1 (stereo unspecified)	none
CCCCCCCCN1C(=O)[C@H](CC(=O)NCCc2ccccc2OC)C[C@@]2(C(=O)OC)CCCCC=C12	TAAR1 agonist 50.8 (no result: OX1R antag-1, CHO parental Ca, OX1R antag-2, NTR1 ag) | TAAR1 ag confirm 80.5 | Ga16 ag counter inactive | TAAR1 desens 65.0 | Ga16 antag count inactive
COC(=O)c1sc(NC(=S)NC(=O)c2ccccc2C)nc1C	TAAR1 agonist 43.1 | TAAR1 ag confirm 82.7 | Ga16 ag counter 54.0 | TAAR1 desens 61.2 | Ga16 antag count 33.8
Cc1ccccc1NC(=S)N(C)CCc1ccccn1	TAAR1 agonist 58.2 | TAAR1 ag confirm 61.4 | Ga16 ag counter inactive | TAAR1 desens inactive | Ga16 antag count inactive
CCN(CC)S(=O)(=O)c1ccc(=O)n(CC(=O)N2Cc3ccccc3CC2C(N)=O)c1 (stereo unspecified)	none (no result: OX1R antag-1, CHO parental Ca, OX1R antag-2)
COCC#Cc1ccc2c(c1)O[C@H](CN(C)C(=O)c1ccccc1)[C@@H](C)CN([C@H](C)CO)S2(=O)=O	none (no result: OX1R antag-1, CHO parental Ca, OX1R antag-2, NTR1 ag)
O=C1/C(=C\c2cc(Cl)c(O)c(Cl)c2)SC(=S)N1Cc1ccccc1	TAAR1 agonist 110.9, TAAR1 antag 97.2 (no result: OX1R antag-1, CHO parental Ca, OX1R antag-2, NTR1 ag) | TAAR1 ag confirm 187.7 | Ga16 ag counter 258.1 | TAAR1 desens 107.1 | Ga16 antag count 106.2
CN(N=O)c1ccc(CC2CCc3ccccc32)cc1 (stereo unspecified)	none (no result: OX1R antag-1, CHO parental Ca, OX1R antag-2, NTR1 ag)
Cc1cc(N2CCC(C)CC2)nc(NCc2ccccc2)n1	TAAR1 agonist 60 | TAAR1 ag confirm 67 | Ga16 ag counter 34 | TAAR1 desens 53 | Ga16 antag count 31
CC1(C(=O)Nc2cccc3ncccc23)CCN1C(=O)CCc1ccccc1 (stereo unspecified)	none (no result: OX1R antag-1, CHO parental Ca, OX1R antag-2, NTR1 ag)
CCOc1ccccc1N1CCN(Cc2cn[nH]c2-c2ccc(F)cc2)CC1	TAAR1 agonist 95.1 | TAAR1 ag confirm 82.5 | Ga16 ag counter 40.9 | TAAR1 desens inactive | Ga16 antag count inactive
Cc1nc(-c2coc3cc(OCC(=O)O)ccc3c2=O)cs1	none
C[C@@H]1CN([C@@H](C)CO)C(=O)CCCn2cc(nn2)CO[C@H]1CN(C)C(=O)Nc1ccc(N2CCN(C)CC2)cc1	none (no result: OX1R antag-1, CHO parental Ca, OX1R antag-2, NTR1 ag)
CC(NCC(=O)Nc1ccccc1C(=O)NC1CC1)c1ccc(S(N)(=O)=O)cc1 (stereo unspecified)	none
Cc1ccc(NC(=O)N2CCCC(c3ccccc3)C2)cc1 (stereo unspecified)	TAAR1 agonist 49.5 | TAAR1 ag confirm 58.2 | Ga16 ag counter inactive | TAAR1 desens inactive | Ga16 antag count inactive
COC(=O)[C@]12C[C@H](CC(=O)NCC3CCCCC3)C(=O)N(CCc3ccc(OC)c(OC)c3)C1=C[C@H](C(C)(C)C)O[C@@H]2C	none (no result: OX1R antag-1, CHO parental Ca, OX1R antag-2, NTR1 ag)
COc1ccc(S(=O)(=O)N2CCSC2c2ccc(OC)c(OC)c2)cc1 (stereo unspecified)	none
